In brackets after ≈: the same amount, converted by molar mass.
What was measured:
Format in all cases: functional
[1] = test system: Mycobacterium tuberculosis; test: Antimicrobial activity against drug-susceptible Mycobacterium tuberculosis isolate 6 expressing wild type atpE selected after 10 times MIC drug exposure
Procedure, shortened: (§1)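 Each resistant mutant clone (one colony picked per independent fluctuation culture selected on drug agar) is suspended in PBS, sonicated and applied by 96-pin replicator. Nonselective and rifampin control plates are included. Plates are read after 4 weeks; MIC is the lowest concentration with no visible growth.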

[2] = test system: Mycobacterium tuberculosis; test: Antimicrobial activity against drug-susceptible Mycobacterium tuberculosis H37Rv
[3] = test system: Mycobacterium tuberculosis; test: Antimicrobial activity against drug-susceptible Mycobacterium tuberculosis Mycobacterium tuberculosis H37Rv expressing wild type atpE and F0 operon selected after 10 times MIC drug exposure; procedure, shortened: as §1
[4] = test system: Mycobacterium tuberculosis; test: Antimicrobial activity against drug-susceptible Mycobacterium tuberculosis H37Rv expressing wild type atpE selected after 10 times MIC drug exposure; procedure, shortened: as §1
[5] = test system: Mycobacterium tuberculosis; test: Antimicrobial activity against drug-susceptible Mycobacterium tuberculosis isolate 4 expressing wild type atpE and F0 operon selected after 10 times MIC drug exposure; procedure, shortened: as §1
[6] = test system: Mycobacterium tuberculosis; test: Antimicrobial activity against drug-susceptible Mycobacterium tuberculosis isolate 6 expressing wild type atpE selected after 30 times MIC drug exposure; procedure, shortened: as §1
[7] = test system: Mycobacterium tuberculosis; test: Antimicrobial activity against drug-susceptible Mycobacterium tuberculosis isolate 4 expressing wild type atpE selected after 10 times MIC drug exposure; procedure, shortened: as §1
[8] = test system: Mycobacterium tuberculosis; test: Antimicrobial activity against drug-susceptible Mycobacterium tuberculosis H37Rv expressing wild type atpE selected after 30 times MIC drug exposure; procedure, shortened: as §1

Structure (SMILES): COc1nc2ccc(Br)cc2cc1[C@@H](c1ccccc1)[C@@](O)(CCN(C)C)c1cccc2ccccc12 [BEDAQUILINE]
- MIC [1]: 0.24 µg/mL (≈ 0.432 µM)
- MIC [2]: 0.03 µg/mL (≈ 0.054 µM)
- MIC [3]: 0.48 µg/mL (≈ 0.864 µM)
- MIC [4]: 0.48 µg/mL (≈ 0.864 µM)
- MIC [5]: 0.3 µg/mL (≈ 0.54 µM)
- MIC [6]: 0.12 µg/mL (≈ 0.216 µM)
- MIC [7]: 0.12 µg/mL (≈ 0.216 µM)
- MIC [8]: 0.24 µg/mL (≈ 0.432 µM)
